Measurements reported in ChEMBL document CHEMBL5712899, “WDR5 supports colon cancer cells by promoting methylation of H3K4 and suppressing DNA damage” (2018).
Calls of active or inactive are those of the source. The rule behind the calls is not given here.

Assays:
HCT-116 [1] = assay: Induction of apoptosis in human HCT-116 cells assessed as necrotic cells at 10 uM measured after 48 hrs by Annexin V/Propidium iodide staining based flow cytometry (reference value: 0.67%); type: functional
SW-620 [2] = assay: Inhibition of colony formation in human SW620 cells assessed as decrease in number of colonies at 10 uM incubated for 10 to 14 days; type: functional, cell-based; conditions: time 10-14 day
Outline: (§1)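 Colony assay in 24-well plates with compound for 10–14 days, diluted from 10 mM DMSO stock to a final 0.1% DMSO (vehicle control). Colony number and average colony size quantified per line. Unpaired two-sided t-test.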

SW-620 [3] = assay: Induction of apoptosis in human SW620 cells assessed as early apoptotic cells at 10 uM measured after 48 hrs by Annexin V/Propidium iodide staining based flow cytometry (reference value: 4.03%); type: functional
RKO [4] = assay: Cytotoxicity against human RKO cells assessed as decrease in cell viability at 10 uM measured after 72 hrs by Alamar Blue assay; type: functional, cell-based
Outline: (§2)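 Cells grown in DMEM with 10% FBS and treated 72 h with compound diluted 1:1000 from 10 mM DMSO stock (final 0.1% DMSO, vehicle control). alamarBlue added at 100 μL per mL medium for 1–3 h at 37 °C, then fluorescence read. Values background-subtracted against cell-free wells and normalized to control set to 1. Shown ± SD; unpaired two-sided t-test.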

RKO [5] = assay: Inhibition of colony formation in human RKO cells assessed as decrease in number of colonies at 10 uM incubated for 10 to 14 days; type: functional, cell-based; conditions: time 10-14 day; outline: as §1
T84 [6] = assay: Inhibition of colony formation in human T84 cells assessed as decrease in number of colonies at 10 uM incubated for 10 to 14 days; type: functional, cell-based; conditions: time 10-14 day; outline: as §1
RKO [7] = assay: Cell cycle arrest in human RKO cells assessed as increase in G1-phase cell population at 10 uM measured after 48 hrs by propidium iodide staining based flow cytometry; type: functional
Outline: (§3)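 Fixed overnight at −20 °C in ice-cold 70% ethanol after collecting adherent and nonadherent cells. Rehydrated in PBS for 15 min at 37 °C, then PI-stained for 8–15 h. Read on an LSR II flow cytometer with cell-cycle modelling for phase percentages. Compound added from 10 mM DMSO stock diluted 1:1000 into pre-warmed medium (0.1% DMSO vehicle control). Unpaired two-sided t-test.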

RKO [8] = assay: Induction of apoptosis in human RKO cells assessed as necrotic cells at 10 uM measured after 48 hrs by Annexin V/Propidium iodide staining based flow cytometry (reference value: 0.54%); type: functional
SW-620 [9] = assay: Cytotoxicity against human SW620 cells assessed as reduction in cell viability at 10 uM for 72 hrs by Alamar Blue assay relative to control; type: functional; outline: as §2
LoVo [10] = assay: Inhibition of colony formation in human LoVo cells assessed as decrease in number of colonies at 10 uM incubated for 10 to 14 days; type: functional, cell-based; conditions: time 10-14 day; outline: as §1
HCT-116 [11] = assay: Induction of apoptosis in human HCT-116 cells assessed as early apoptotic cells at 10 uM measured after 48 hrs by Annexin V/Propidium iodide staining based flow cytometry (reference value: 19.4%); type: functional
RKO [12] = assay: Induction of apoptosis in human RKO cells assessed as late apoptotic cells at 10 uM measured after 48 hrs by Annexin V/Propidium iodide staining based flow cytometry (reference value: 6.58%); type: functional
SW-620 [13] = assay: Induction of apoptosis in human SW620 cells assessed as necrotic cells at 10 uM measured after 48 hrs by Annexin V/Propidium iodide staining based flow cytometry (reference value: 0.87%); type: functional
RKO [14] = assay: Inhibition of colony formation in human RKO cells assessed as decrease in colony size at 10 uM incubated for 10 to 14 days; type: functional, cell-based; conditions: time 10-14 day; outline: as §1
SW-620 [15] = assay: Inhibition of colony formation in human SW620 cells assessed as decrease in colony size at 10 uM incubated for 10 to 14 days; type: functional, cell-based; conditions: time 10-14 day; outline: as §1
HCT-116 [16] = assay: Induction of apoptosis in human HCT-116 cells assessed as viable cells at 10 uM measured after 48 hrs by Annexin V/Propidium iodide staining based flow cytometry (reference value: 62.7%); type: functional; conditions: read-out: Activity
[17] = Inhibition of RBBP5 interaction with flag-tagged human WDR5 expressed in HEK293T cells assessed as endogenous RBBP5 level at 10 uM measured after 5 hrs by co-immunoprecipitation assay relative to control; parameters: scale not given: the % may be the effect or the level left; conditions: condition malignant colon neoplasm
SW-620 [18] = assay: Cell cycle arrest in human SW620 cells assessed as increase in G1-phase cell population at 10 uM measured after 48 hrs by propidium iodide staining based flow cytometry; type: functional; outline: as §3
HCT-116 [19] = assay: Induction of apoptosis in human HCT-116 cells assessed as late apoptotic cells at 10 uM measured after 48 hrs by Annexin V/Propidium iodide staining based flow cytometry (reference value: 17.2%); type: functional
HCT-116 [20] = assay: Cytotoxicity against human HCT-116 cells assessed as decrease in cell viability at 10 uM for 72 hrs by Alamar Blue assay; type: functional, cell-based; outline: as §2
RKO [21] = assay: Induction of apoptosis in human RKO cells assessed as early apoptotic cells at 10 uM measured after 48 hrs by Annexin V/Propidium iodide staining based flow cytometry (reference value: 16.7%); type: functional
SW-620 [22] = assay: Induction of apoptosis in human SW620 cells assessed as viable cells at 10 uM measured after 48 hrs by Annexin V/Propidium iodide staining based flow cytometry (Rvb =84.8%); type: functional; conditions: read-out: Activity
RKO [23] = assay: Induction of apoptosis in human RKO cells assessed as viable cells at 10 uM measured after 48 hrs by Annexin V/Propidium iodide staining based flow cytometry (Rvb =76.1%); type: functional; conditions: read-out: Activity
SW-620 [24] = assay: Induction of apoptosis in human SW620 cells assessed as late apoptotic cells at 10 uM measured after 48 hrs by Annexin V/Propidium iodide staining based flow cytometry (reference value: 10.3%); type: functional
T84 [25] = assay: Inhibition of colony formation in human T84 cells assessed as decrease in colony size at 10 uM incubated for 10 to 14 days; type: functional, cell-based; conditions: time 10-14 day; outline: as §1
LoVo [26] = assay: Inhibition of colony formation in human LoVo cells assessed as decrease in colony size at 10 uM incubated for 10 to 14 days; type: functional, cell-based; conditions: time 10-14 day; outline: as §1
SW480 = assay: Inhibition of colony formation in human SW480 cells assessed as decrease in number of colonies at 10 uM incubated for 10 to 14 days; type: functional, cell-based; conditions: time 10-14 day; outline: as §1
T84 [27] = assay: Cytotoxicity against human T84 cells assessed as reduction in cell viability at 10 uM for 72 hrs by Alamar Blue assay relative to control; type: functional; outline: as §2
HCT-116 [28] = assay: Inhibition of colony formation in human HCT-116 cells assessed as decrease in colony size at 10 uM incubated for 10 to 14 days; type: functional, cell-based; conditions: time 10-14 day; outline: as §1

CN1CCN(c2ccc(-c3cccc(CN4CCOCC4)c3)cc2NC(=O)c2c[nH]c(=O)cc2C(F)(F)F)CC1
Activity (HCT-116 [1]): 1.36% | inhibition (SW-620 [2]): Active | Activity (SW-620 [3]): 8.01% | Activity (RKO [4]): Active | inhibition (RKO [5]): Active | inhibition (T84 [6]): Active | Activity (RKO [7]): Active | Activity (RKO [8]): 0.18% | Activity (SW-620 [9]): 50% | inhibition (LoVo [10]): inactive | Activity (HCT-116 [11]): 22.2% | Activity (RKO [12]): 4.3% | Activity (SW-620 [13]): 0.43% | inhibition (RKO [14]): inactive | inhibition (SW-620 [15]): Active | viability at 10 µM (HCT-116 [16]): 46.1% | Activity [17]: <20% | Activity (SW-620 [18]): Active | Activity (HCT-116 [19]): 30.4% | Activity (HCT-116 [20]): Active | Activity (RKO [21]): 27% | viability at 10 µM (SW-620 [22]): 81.3% | viability at 10 µM (RKO [23]): 68.5% | Activity (SW-620 [24]): 10.3% | inhibition (T84 [25]): Active | inhibition (LoVo [26]): inactive | inhibition (SW480): Active | Activity (T84 [27]): 50% | inhibition (HCT-116 [28]): Active
